Results of several laboratories.
Compare with care: the assays were run in different laboratories.
Target: Tyrosine-protein kinase receptor UFO (AXL, Homo sapiens, UniProt P30530)

Cc1ccc(C(=O)NCc2ccsc2)cc1C#Cc1cn(C(C)C)c2ncnc(N)c12
activity vs control (enzyme activity; inhibitor; 1 µM): 72%

CS(=O)(=O)N1CCCC(NC(=O)[C@H](CCC2CCCCC2)NC(=O)c2ccc(CNc3ncnc4c3nnn4-c3ccccc3)cc2)C1 (some centres unmarked)
remaining binding (cell-free assay; competition with immobilised ligand; 0.1 µM): 79%

C=CC(=O)Nc1cc(Nc2nccc(Nc3cc(Cl)c(F)cc3C(C)(C)O)n2)c(OC)cc1N1CC[C@@H](N(C)C)C1
inhibition (enzyme activity; inhibitor; 1 µM): 16%

CS(=O)(=O)CCNCc1ccc(-c2ccc3ncnc(Nc4ccc(OCc5cccc(F)c5)c(Cl)c4)c3c2)o1
remaining signal (cell-free assay; 0.5 µM): 96.2%

Cc1[nH]c(/C=C2\C(=O)Nc3ccc(F)cc32)c(C)c1C(=O)N[C@H]1CCN(C(=O)N(C)C)C1
remaining activity (enzyme activity; inhibitor; 1 µM): 43%

COc1cc(Nc2c(C#N)cnc3cc(OCCCN4CCN(C)CC4)c(OC)cc23)c(Cl)cc1Cl
remaining signal (cell-free assay; 0.5 µM): 37.6%

COc1cc2ncnc(Nc3ccc(Oc4ccccc4)c(C)c3C)c2cc1OC
inhibition (enzyme activity; inhibitor; 1 µM): -3%

Cc1ccc(C(=O)Nc2ccc(CN3CCN(C)CC3)c(C(F)(F)F)c2)cc1C#Cc1cnc2cccnn12
remaining activity (enzyme activity; 23.5 nM): 45%

CC(C)(O)[C@H]1CC[C@H](Nc2ccc3ncc(-c4cccc(C(F)(F)F)c4)n3n2)CC1
remaining activity (enzyme activity; inhibitor; 1 µM): 78%

CCN(CC)CCNC(=O)c1c(C)[nH]c(/C=C2\C(=O)Nc3ccc(Cl)cc32)c1C
remaining activity (enzyme activity; inhibitor; 0.5 µM): 25.2%

CN(C)C(=O)Cn1cc(-c2nc([C@@](C)(c3ccc(-c4cnc(N)nc4)cc3)C3CC3)no2)cn1
remaining binding (cell-free assay; competition with immobilised ligand; 1 µM): 98%

CCN(CC)CCNC(=O)c1c(C)[nH]c(/C=C2\C(=O)Nc3ccc(F)cc32)c1C
remaining activity (enzyme activity; inhibitor; 1 µM): 7%

CCCOc1ccc([C@H]2[C@H](C(=O)O)[C@@H](c3ccc4c(c3)OCO4)CN2CC(=O)Nc2c(CC)cccc2CC)cc1
remaining binding (cell-free assay; competition with immobilised ligand; 1 µM): 83%

Cc1sc(C(=O)NC2COC2)cc1-n1cc(NC(=O)Nc2c(F)cccc2Cl)cn1
remaining activity (enzyme activity; inhibitor; 10 µM): 86.6%

CC(=O)N1CCC(c2ccc(C(=O)NC(=N)N)cc2C(F)(F)F)CC1
remaining binding (cell-free assay; competition with immobilised ligand; 1 µM): 100%

COc1cc(Cl)c(C(=O)N[C@@H](CN[C@H]2CC[C@@H](N)CC2)Cc2ccc(C#N)cc2)cc1-c1ccc(CN[C@H](C)c2ccc(C)cc2)o1
remaining activity (enzyme activity; inhibitor; 1 µM): 56%

CC(C)(C)c1nc2c(s1)c1nc(N)ncc1c1ccc(NS(=O)(=O)c3c(F)cccc3F)c(F)c12
remaining activity (enzyme activity; inhibitor; radiometric; 1 µM): 100%

CCN(CC)c1ccc(C2=NNC(=O)CC2C)cc1[N+](=O)[O-] (centres unmarked)
remaining activity (enzyme activity; inhibitor; 10 µM): 94%

COc1ccc(C(=O)Nc2sc3c(c2C(N)=O)CCCC3)cc1OC
remaining activity (enzyme activity; inhibitor; 0.5 µM): 84.4%

CNC(=O)Nc1ccc2c(c1)[C@@]1(CC2)OC(=O)N(CC(=O)N(Cc2ccc(F)cc2)[C@@H](C)C(F)(F)F)C1=O
remaining binding (cell-free assay; competition with immobilised ligand; 1 µM): 67%

COc1cc2c(Nc3ccc(Br)cc3F)ncnc2cc1OCC1CCN(C)CC1
remaining signal (cell-free assay; 0.5 µM): 55%

Nc1ncnc2occ(-c3ccc(NC(=O)Nc4cc(C(F)(F)F)ccc4F)cc3)c12
remaining signal (cell-free assay; 20 µM): 21%

COc1cc2nccc(Oc3ccc(NC(=S)NC(=O)c4ccccc4C)cc3)c2cc1OC
remaining activity (enzyme activity; inhibitor; 0.5 µM): 80.4%

COc1ccc2cc(OCC3(C(=O)O)CN(C(=O)c4ccc(F)cc4)C3)ccc2c1
remaining binding (cell-free assay; competition with immobilised ligand; 1 µM): 100%

CCN1CCN(Cc2ccc(NC(=O)c3ccc(C)c(Oc4ccnc5[nH]ccc45)c3)cc2C(F)(F)F)CC1
inhibition (target engagement in cells; inhibitor; chemoproteomics; A-375; 5 µM): -35.7%

CCC(=O)N[C@@H]1CC[C@H](C(=O)N(C)c2ccc(-c3nc4ccccc4o3)cc2)C1
remaining binding (cell-free assay; competition with immobilised ligand; 1 µM): 100%

Cc1cnc(NC2CCOCC2)nc1-n1cnc(C(=O)NC(CN)c2cc(F)cc(Cl)c2)c1 (centres unmarked)
remaining activity (enzyme activity; inhibitor; radiometric; 1 µM): 103%

Cc1cc(NC(=O)c2cccc(S(F)(F)(F)(F)F)c2)cc(-n2ccn3nc(-c4cccnc4)cc23)c1
remaining binding (cell-free assay; competition with immobilised ligand; 1 µM): 100%

CNC(=O)c1cc(Oc2ccc(NC(=O)Nc3ccc(Cl)c(C(F)(F)F)c3)cc2)ccn1
inhibition (enzyme activity; inhibitor; 0.3 µM): 3%

O=c1cc(-c2cccc3c2Sc2ccccc2S3)oc(N2CCOCC2)c1
remaining activity (enzyme activity; inhibitor; 0.5 µM): 106%

CCN(CC)CCNC(=O)c1c(C)[nH]c(/C=C2\C(=O)Nc3ccc(F)cc32)c1C
inhibition (enzyme activity; inhibitor; 10 µM): 94%

CNCc1ccc(-c2cc(-c3nc(-c4ccc(S(=O)(=O)C(C)C)cc4)cnc3N)on2)cc1
inhibition (enzyme activity; inhibitor; 2 µM): 75%
